# Experimental data published in ChEMBL document CHEMBL3286129, “Optimization of peptidomimetic boronates bearing a P3 bicyclic scaffold as proteasome inhibitors” (Eur J Med Chem, 2014).
# Columns and labels:
# NCI-H460 = experiment: Growth inhibition of human NCI-H460 cells; type: functional
# [1] = Growth inhibition of human HCC2998 cells; type: functional; details: HCC 2998
# HCT-116 = experiment: Growth inhibition of human HCT116 cells; type: functional
# KM12 = experiment: Growth inhibition of human KM12 cells; type: functional
# SW-620 = experiment: Growth inhibition of human SW620 cells; type: functional
# SF-268 = experiment: Growth inhibition of human SF268 cells; type: functional
# [2] = Growth inhibition of human SF295 cells; type: functional; details: SF-295
# SNB-75 = experiment: Growth inhibition of human SNB75 cells; type: functional
# Malme-3M = experiment: Growth inhibition of human MALME-3M cells; type: functional
# M14 = experiment: Growth inhibition of human M14 cells; type: functional
# MDA-MB-435 = experiment: Growth inhibition of human MDA-MB-435 cells; type: functional
# SK-MEL-5 = experiment: Growth inhibition of human SK-MEL-5 cells; type: functional
# [3] = Growth inhibition of human UACC62 cells; type: functional; details: UACC-62
# [4] = Growth inhibition of human OVCAR4 cells; type: functional
# [5] = Growth inhibition of human NCI-ADR-RES cells; type: functional
# SK-OV-3 = experiment: Growth inhibition of human SKOV3 cells; type: functional
# SN12C = experiment: Growth inhibition of human SN12C cells; type: functional
# [6] = Growth inhibition of human UO31 cells; type: functional; details: UO-31
# DU-145 = experiment: Growth inhibition of human DU145 cells; type: functional
# [7] = Growth inhibition of human Hs 578T cells; type: functional
# T47D = experiment: Growth inhibition of human T47D cells; type: functional
# MDA-MB-468 = experiment: Growth inhibition of human MDA-MB-468 cells; type: functional
# [8] = target: T1, Proteasome Macropain subunit MB1 (Homo sapiens) (UniProt P28074); experiment: Inhibition of chymotrypsin-like activity of 20S proteasome in human erythrocytes using Suc-Leu-Leu-Val-Tyr-AMC as substrate at 20 uM by fluorescence assay relative to control
# T1 sequence (whole entry): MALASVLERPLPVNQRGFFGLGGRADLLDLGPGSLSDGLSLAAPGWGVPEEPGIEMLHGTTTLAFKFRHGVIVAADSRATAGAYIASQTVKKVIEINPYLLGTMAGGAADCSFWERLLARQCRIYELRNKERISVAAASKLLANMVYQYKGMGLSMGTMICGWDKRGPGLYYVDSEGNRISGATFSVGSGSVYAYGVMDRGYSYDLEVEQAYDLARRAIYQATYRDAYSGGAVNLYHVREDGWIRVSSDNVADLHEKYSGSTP
# How it was run: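 Single inhibitor concentration, equivalent DMSO as negative control. AMC fluorescence read at ex 380/em 460 nm; percent inhibition of ChT-L activity.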
# [9] = target: T2, Proteasome Macropain subunit MB1 (Homo sapiens, UniProt P28074); experiment: Inhibition of chymotrypsin-like activity of 20S proteasome in human erythrocytes using Suc-Leu-Leu-Val-Tyr-AMC as substrate by fluorescence assay; details: read-out: Ki
# T2 sequence (P28074 whole entry): T1 sequence (whole entry)
# [10] = Cytotoxicity against human NSCLC cells assessed as cell growth at 10 uM relative to control; type: functional; details: read-out: Activity
# How it was run: (§1)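 Single-concentration screen against a panel of human cancer cell lines. Each value is the mean percent growth across the cell lines of that tumour subpanel.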
# [11] = Cytotoxicity against human colon cancer cells assessed as cell growth at 10 uM relative to control; type: functional; details: Cancer cell lines, read-out: Activity; how it was run: as §1
# [12] = Cytotoxicity against human melanoma cells assessed as cell growth at 10 uM relative to control; type: functional; details: read-out: Activity; how it was run: as §1
# [13] = Cytotoxicity against human prostate cancer cells assessed as cell growth at 10 uM relative to control; type: functional; details: Cancer cell lines, read-out: Activity; how it was run: as §1
# CCRF-CEM = experiment: Growth inhibition of human CCRF-CEM cells; type: functional
# HL-60(TB) = experiment: Growth inhibition of human HL-60(TB) cells; type: functional
# [14] = Growth inhibition of human MOLT4 cells; type: functional
# SR = experiment: Growth inhibition of human SR cells; type: functional
# [15] = read-out: LC50 (the source's name)
compound,measurement,setting,value
CC(C)C[C@H](NC(=O)CCn1ccc2ncccc2c1=O)B(O)O,GI50,NCI-H460,36.2 µM
same,LC50,NCI-H460,> 100 µM
same,TGI,NCI-H460,> 100 µM
same,GI50,[1],13.6 µM
same,LC50,[1],90.2 µM
same,TGI,[1],35 µM
same,GI50,HCT-116,3.3 µM
same,LC50,HCT-116,86.2 µM
same,TGI,HCT-116,16.5 µM
same,GI50,KM12,17 µM
same,LC50,KM12,> 100 µM
same,TGI,KM12,49.6 µM
same,GI50,SW-620,4.62 µM
same,LC50,SW-620,> 100 µM
same,TGI,SW-620,> 100 µM
same,GI50,SF-268,14.7 µM
same,LC50,SF-268,> 100 µM
same,TGI,SF-268,> 100 µM
same,GI50,[2],8.92 µM
same,LC50,[2],> 100 µM
same,TGI,[2],36 µM
same,GI50,SNB-75,13.3 µM
same,LC50,SNB-75,> 100 µM
same,TGI,SNB-75,44.9 µM
same,GI50,Malme-3M,5.12 µM
same,TGI,Malme-3M,62.2 µM
same,CC50,Malme-3M; [15],> 100 µM
same,GI50,M14,4.11 µM
same,LC50 (concentration killing 50% of cells),M14,97.9 µM
same,TGI,M14,22.3 µM
same,GI50,MDA-MB-435,2.41 µM
same,TGI,MDA-MB-435,7.02 µM
same,CC50,MDA-MB-435; [15],67.8 µM
same,GI50,SK-MEL-5,4.03 µM
same,LC50 (concentration killing 50% of cells),SK-MEL-5,> 100 µM
same,TGI,SK-MEL-5,22.1 µM
same,GI50,[3],5.55 µM
same,LC50 (concentration killing 50% of cells),[3],> 100 µM
same,TGI,[3],48.8 µM
same,GI50,[4]; OVCAR-4,28.4 µM
same,TGI,[4]; OVCAR-4,> 100 µM
same,CC50,"[4]; OVCAR-4, read-out: LC50 (the source's name)",> 100 µM
same,GI50,[5],> 100 µM
same,LC50,[5],> 100 µM
same,TGI,[5],> 100 µM
same,GI50,SK-OV-3,> 100 µM
same,LC50,SK-OV-3,> 100 µM
same,TGI,SK-OV-3,> 100 µM
same,GI50,SN12C,18 µM
same,TGI,SN12C,> 100 µM
same,CC50,SN12C; [15],> 100 µM
same,GI50,[6],19.4 µM
same,LC50,[6],> 100 µM
same,TGI,[6],> 100 µM
same,GI50,DU-145,32.7 µM
same,TGI,DU-145,> 100 µM
same,CC50,DU-145; [15],> 100 µM
same,GI50,[7],15.6 µM
same,TGI,[7],> 100 µM
same,CC50,[7]; [15],> 100 µM
same,GI50,T47D,4.67 µM
same,TGI,T47D,> 100 µM
same,CC50,T47D; [15],> 100 µM
same,GI50,MDA-MB-468,2.04 µM
same,TGI,MDA-MB-468,9.96 µM
same,CC50,MDA-MB-468; [15],> 100 µM
same,inhibition,[8],> 40%
same,Ki,[9],0.057 µM
same,growth at 10 µM,[10],80.3%
same,growth at 10 µM,[11],78.1%
same,growth at 10 µM,[12],60.4%
same,growth at 10 µM,[13],98.5%
same,GI50,CCRF-CEM,2.35 µM
same,TGI,CCRF-CEM,> 100 µM
same,CC50,CCRF-CEM; [15],> 100 µM
same,GI50,HL-60(TB),6.88 µM
same,TGI,HL-60(TB),> 100 µM
same,GI50,[14]; MOLT-4,3.3 µM
same,TGI,[14]; MOLT-4,> 100 µM
same,CC50,"[14]; MOLT-4, read-out: LC50 (the source's name)",> 100 µM
same,GI50,SR,3.18 µM
same,TGI,SR,> 100 µM
same,CC50,SR; [15],> 100 µM
